Test [1] concerns the target Transthyretin (Homo sapiens) (UniProt P02766). In words: Percentage of WT-TTR (3.6 uM) amyloid fibril formation at pH 4.4 upon incubation with the compound (7.2 uM). The method, boiled down:
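WT-TTR (7.2 µM, 0.4 mg/mL) in 10 mM phosphate pH 7.2, 100 mM KCl, 1 mM EDTA was preincubated 30 min at 37 °C with inhibitor added from a 1.44 mM DMSO stock. An equal volume of 200 mM acetate pH 4.2 brought the sample to pH 4.4 (3.6 µM TTR, 7.2 µM compound final). Left 72 h at 37 °C, vortexed, turbidity read at 350 and 400 or 500 nm. Run in duplicate or triplicate.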

For test [2] the target is unchanged. In words: Binding stoichiometry to TTR in human blood plasma determined by antibody capture/HPLC method. It counts as cell-free. The method in brief:
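Human blood plasma spiked to 10.8 µM test compound from a 2.16 mM DMSO stock and incubated 24 h at 37 °C. Plasma was precleared with plain Sepharose for 1 h at 4 °C, then split into three aliquots for anti-TTR antibody-resin capture (20 min, 4 °C) in 10 mM Tris pH 8.0, 140 mM NaCl. Resin washed, eluted with 100 mM triethylamine pH 11.5, eluate analysed by HPLC for compound:TTR stoichiometry.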

For test [3] the target is unchanged. In words: Percentage compound remaining at the conclusion of the acid-mediated fibril formation assay (72 h) in absence of TTR, assay conditions, compound (7.2 uM), pH 4.4, 37C. The method in brief: (§1)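 Compound at 7.2 µM was incubated in the dark with or without 3.6 µM WT-TTR under acid fibril conditions (pH 4.4, 37 °C, 72 h). Analytical RP-HPLC peak area of the compound at the end was compared with the area at the start. Measurement error stated as 4%.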

Test [4] shares this target. In words: Percentage compound remaining at the conclusion of the acid-mediated fibril formation assay (72 h), assay conditions compound (7.2 uM), WT-TTR (3.6 uM, pH 4.4, 37C). The method, boiled down:
as §1

The record followed here is ChEMBL document CHEMBL1142707, “Bisaryloxime ethers as potent inhibitors of transthyretin amyloid fibril formation” (J Med Chem, 2005).

Bounds are passed on as bounds.

In the case of `O=C(O)c1cccc(O/N=C/c2cc(F)cc(F)c2)c1`, the Formation in test [1] is 8%. This compound also returned a Binding stoichiometry in test [2] of less than 0.5.

Turning to `C(=N\Oc1ccccc1)/c1ccccc1`, the Formation in test [1] worked out at 96%.

For `FC(F)(F)c1ccccc1O/N=C/c1ccccc1`, the Formation in test [1] was 56%.

The compound `O=C(O)c1ccc(O/N=C/c2cccc(C(F)(F)F)c2)cc1` gave a Formation in test [1] of 50%.

In turn, `O=C(O)c1cccc(O/N=C/c2ccccc2)c1` returned a Formation in test [1] of 50%.

Compound `O=C(O)c1ccc(O/N=C/c2ccc(C(F)(F)F)cc2)cc1` yielded a Formation in test [1] of 94%.

`O=C(O)c1cccc(O/N=C/c2ccccc2C(F)(F)F)c1` yielded a Formation in test [1] of 1%. Besides, the Binding stoichiometry in test [2] was determined as 1. The Activity in test [3] is 20%; in test [4], 88%.

`FC(F)(F)c1cccc(/C=N/Oc2ccccc2C(F)(F)F)c1` returned a Formation in test [1] of 57%.

`FC(F)(F)c1cccc(/C=N/Oc2cccc(C(F)(F)F)c2)c1` displayed a Formation in test [1] of 83%.

In test [1], `Oc1c(I)cc(/C=N/Oc2ccccc2C(F)(F)F)cc1I` came in with a Formation of 1%. For the same compound, in test [2], the Binding stoichiometry is 1.71. Besides, the Activity in test [3] was determined as 89%; in test [4], 100%.

`Clc1cccc(Cl)c1/C=N/Oc1ccccc1` had a Formation in test [1] of 63%.

Compound `FC(F)(F)c1cccc(O/N=C/c2c(Cl)cccc2Cl)c1` registered a Formation in test [1] of 21%.

Compound `O=C(O)c1cccc(/C=N/Oc2cccc(C(F)(F)F)c2)c1` yielded a Formation in test [1] of 9%. Also, the Binding stoichiometry in test [2] is less than 0.5.

`O=C(O)c1ccccc1/C=N/Oc1cccc(C(F)(F)F)c1` registered a Formation in test [1] of 84%.

Turning to `O=C(O)c1ccccc1O/N=C/c1cccc(C(F)(F)F)c1`, the Formation in test [1] turned out to be 74%.

`O=C(O)c1ccc(O/N=C/c2cc(Cl)cc(Cl)c2)cc1` registered a Formation in test [1] of 9%. This compound had a Binding stoichiometry in test [2] of 0.53.

For the compound `FC(F)(F)c1cccc(O/N=C/c2cc(Cl)cc(Cl)c2)c1`, the Formation in test [1] was 72%.

In the case of `FC(F)(F)c1ccccc1/C=N/Oc1ccccc1`, the Formation in test [1] was found to be 65%.

In test [1], `Oc1c(Br)cc(/C=N/Oc2cc(F)cc(F)c2)cc1Br` displayed a Formation of 3%. This compound came in with a Binding stoichiometry in test [2] of 1.42.

With `Oc1c(Br)cc(/C=N/Oc2cc(Cl)cc(Cl)c2)cc1Br`, the Formation in test [1] turned out to be 3%. In test [2], this compound gave a Binding stoichiometry of 0.69.

Regarding `FC(F)(F)c1ccc(/C=N/Oc2cccc(C(F)(F)F)c2)cc1`, the Formation in test [1] was 93%.

On to `Fc1cc(F)cc(O/N=C/c2c(Cl)cccc2Cl)c1`, for which the Formation in test [1] came out at 24%.

Turning to `FC(F)(F)c1cccc(O/N=C/c2ccccc2)c1`, the Formation in test [1] is 83%.

Regarding `Fc1cc(F)cc(/C=N/Oc2cc(Cl)cc(Cl)c2)c1`, the Formation in test [1] came to 61%.

Compound `O=C(O)c1ccc(O/N=C/c2cccc(C(=O)O)c2)cc1` registered a Formation in test [1] of 13%.

In turn, `Oc1c(I)cc(/C=N/Oc2cccc(C(F)(F)F)c2)cc1I` had a Formation in test [1] of 4%. This compound gave a Binding stoichiometry in test [2] of 1.02.

The compound `FC(F)(F)c1ccccc1O/N=C/c1cc(Cl)cc(Cl)c1` came in with a Formation in test [1] of 33%.

Compound `FC(F)(F)c1ccccc1/C=N/Oc1ccccc1C(F)(F)F` yielded a Formation in test [1] of 83%.

As for `O=C(O)c1ccccc1O/N=C/c1ccccc1`, the Formation in test [1] is 91%.

`FC(F)(F)c1cccc(O/N=C/c2ccccc2C(F)(F)F)c1`: the Formation in test [1] worked out at 83%.

The compound `Fc1cc(F)cc(/C=N/Oc2ccccc2C(F)(F)F)c1` displayed a Formation in test [1] of 75%.

`Clc1cc(Cl)cc(/C=N/Oc2ccccc2)c1`: the Formation in test [1] amounted to 56%.

As to `Fc1cc(F)cc(/C=N/Oc2cccc(C(F)(F)F)c2)c1`, in test [1], the Formation is 88%.

On to `O=C(O)c1cccc(/C=N/Oc2cc(Cl)cc(Cl)c2)c1`, for which the Formation in test [1] came out at 3%. In addition, the Binding stoichiometry in test [2] was determined as 0.56.

In test [1], `FC(F)(F)c1ccc(/C=N/Oc2ccccc2C(F)(F)F)cc1` came in with a Formation of 81%.

The compound `O=C(O)c1cccc(/C=N/Oc2cc(F)cc(F)c2)c1` came in with a Formation in test [1] of 6%. The compound also gave a Binding stoichiometry in test [2] of less than 0.5.

For `O=C(O)c1ccccc1/C=N/Oc1cc(Cl)cc(Cl)c1`, the Formation in test [1] worked out at 30%.

With `O=C(O)c1ccc(O/N=C/c2cc(F)cc(F)c2)cc1`, the Formation in test [1] was 18%.

For the compound `O=C(O)c1ccccc1O/N=C/c1cc(F)cc(F)c1`, in test [1], the Formation stood at 78%.

With `O=C(O)c1cccc(/C=N/Oc2cccc(C(=O)O)c2)c1`, the Formation in test [1] is 15%.

In turn, `FC(F)(F)c1ccc(/C=N/Oc2cc(Cl)cc(Cl)c2)cc1` came in with a Formation in test [1] of 68%.

For the compound `O=C(O)c1ccc(/C=N/Oc2cccc(C(F)(F)F)c2)cc1`, the Formation in test [1] came to 12%.

For the compound `O=C(O)c1ccc(/C=N/Oc2ccccc2C(=O)O)cc1`, the Formation in test [1] was determined as 87%.

As to `O=C(O)c1ccccc1O/N=C/c1cc(I)c(O)c(I)c1`, the Formation in test [1] is 0%. In test [2], this compound showed a Binding stoichiometry of less than 0.5.

Turning to `Fc1cc(F)cc(O/N=C/c2ccc(C(F)(F)F)cc2)c1`, the Formation in test [1] worked out at 77%.

`FC(F)(F)c1ccccc1O/N=C/c1c(Cl)cccc1Cl` gave a Formation in test [1] of 15%.

Take `O=C(O)c1ccc(/C=N/Oc2cc(F)cc(F)c2)cc1`: the Formation in test [1] is 9%. The compound further returned a Binding stoichiometry in test [2] of less than 0.5.

Regarding `O=C(O)c1cccc(/C=N/Oc2ccccc2C(=O)O)c1`, the Formation in test [1] was found to be 87%.

In test [1], `Fc1cc(F)cc(O/N=C/c2ccccc2C(F)(F)F)c1` yielded a Formation of 71%.

The compound `O=C(O)c1ccccc1/C=N/Oc1ccccc1C(F)(F)F` displayed a Formation in test [1] of 75%.

In turn, `O=C(O)c1ccc(/C=N/Oc2cccc(C(=O)O)c2)cc1` had a Formation in test [1] of 31%.

With `Clc1cc(Cl)cc(O/N=C/c2c(Cl)cccc2Cl)c1`, the Formation in test [1] was 62%.

In test [1], `O=C(O)c1cccc(O/N=C/c2cc(Br)c(O)c(Br)c2)c1` showed a Formation of 0%. This compound also returned a Binding stoichiometry in test [2] of less than 0.5.

The compound `O=C(O)c1ccccc1O/N=C/c1ccccc1C(F)(F)F` had a Formation in test [1] of 34%.

On to `FC(F)(F)c1cccc(/C=N/Oc2cc(Cl)cc(Cl)c2)c1`, for which the Formation in test [1] was 55%.

On to `O=C(O)c1cccc(/C=N/Oc2ccccc2C(F)(F)F)c1`, for which, in test [1], the Formation is 6%. The compound also had a Binding stoichiometry in test [2] of 1.07.

Consider `Fc1cc(F)cc(O/N=C/c2cc(Cl)cc(Cl)c2)c1`, for which the Formation in test [1] came out at 90%.

In test [1], `O=C(O)c1cccc(/C=N/Oc2ccccc2)c1` yielded a Formation of 79%.

Turning to `O=C(O)c1cccc(O/N=C/c2cccc(C(F)(F)F)c2)c1`, the Formation in test [1] is 27%.

Regarding `Oc1c(Br)cc(/C=N/Oc2cccc(C(F)(F)F)c2)cc1Br`, the Formation in test [1] was 4%. The same compound showed a Binding stoichiometry in test [2] of 1.17.

In test [1], `Fc1cc(F)cc(/C=N/Oc2ccccc2)c1` yielded a Formation of 95%.

For the compound `O=C(O)c1cccc(O/N=C/c2ccccc2C(=O)O)c1`, the Formation in test [1] was 94%.

In test [1], `O=C(O)c1ccccc1/C=N/Oc1cc(F)cc(F)c1` displayed a Formation of 84%.

Compound `Oc1c(I)cc(/C=N/Oc2cc(F)cc(F)c2)cc1I` gave a Formation in test [1] of 3%. Moreover, the Binding stoichiometry in test [2] came to 1.83.

The compound `FC(F)(F)c1ccccc1/C=N/Oc1cc(Cl)cc(Cl)c1` gave a Formation in test [1] of 32%.

As to `O=C(O)c1cccc(O/N=C/c2ccc(C(F)(F)F)cc2)c1`, the Formation in test [1] came out at 83%.

`Clc1cc(Cl)cc(/C=N/Oc2cc(Cl)cc(Cl)c2)c1`: in test [1], the Formation stood at 63%.

As to `O=C(O)c1ccc(O/N=C/c2ccccc2)cc1`, the Formation in test [1] is 32%.

`FC(F)(F)c1cccc(/C=N/Oc2ccccc2)c1`: in test [1], the Formation turned out to be 92%.

As for `O=C(O)c1ccccc1/C=N/Oc1ccccc1`, in test [1], the Formation turned out to be 91%.

`O=C(O)c1ccccc1O/N=C/c1c(Cl)cccc1Cl` displayed a Formation in test [1] of 59%.

In turn, `O=C(O)c1cccc(O/N=C/c2c(Cl)cccc2Cl)c1` came in with a Formation in test [1] of 1%. This compound also registered a Binding stoichiometry in test [2] of 0.71.

Turning to `Fc1cc(F)cc(O/N=C/c2ccccc2)c1`, in test [1], the Formation was found to be 87%.

`O=C(O)c1ccccc1O/N=C/c1ccc(C(F)(F)F)cc1` returned a Formation in test [1] of 90%.

As to `O=C(O)c1cccc(O/N=C/c2cc(Cl)cc(Cl)c2)c1`, in test [1], the Formation stood at 0%. The Binding stoichiometry in test [2] is less than 0.5.

In test [1], `O=C(O)c1ccccc1O/N=C/c1cc(Br)c(O)c(Br)c1` displayed a Formation of 0%. In test [2], the Binding stoichiometry was less than 0.5.

For the compound `O=C(O)c1ccc(/C=N/Oc2ccccc2)cc1`, the Formation in test [1] turned out to be 77%.

Consider `O=C(O)c1ccc(/C=N/Oc2cc(Cl)cc(Cl)c2)cc1`, for which, in test [1], the Formation came out at 9%. Further, the Binding stoichiometry in test [2] was 0.78.

`O=C(O)c1ccc(/C=N/Oc2ccc(C(=O)O)cc2)cc1` had a Formation in test [1] of 46%.

As for `FC(F)(F)c1ccc(/C=N/Oc2ccccc2)cc1`, the Formation in test [1] is 98%.

`Fc1cc(F)cc(/C=N/Oc2cc(F)cc(F)c2)c1` gave a Formation in test [1] of 94%.

On to `O=C(O)c1ccc(O/N=C/c2ccccc2C(=O)O)cc1`, for which the Formation in test [1] is 97%.

In test [1], `Clc1cc(Cl)cc(O/N=C/c2ccccc2)c1` came in with a Formation of 39%.

For `Fc1cc(F)cc(O/N=C/c2cccc(C(F)(F)F)c2)c1`, the Formation in test [1] was 86%.

On to `Oc1c(I)cc(/C=N/Oc2cc(Cl)cc(Cl)c2)cc1I`, for which, in test [1], the Formation was 4%. In addition, in test [2], the Binding stoichiometry came to 0.55.
